According to ChEMBL document CHEMBL1122310, “Synthesis of exo-3-phenylbicyclo[3.2.1]oct-3-en-2-amine and related compounds as potential analgesics” (1983):
Where “and” joins values, the source holds several entries; their conditions need not be identical. Identical values can stand only once.

Legend:
Format in all cases: functional
Rattus norvegicus [1] = species: Rattus norvegicus; experiment: Antinociceptive activity by measuring in flamed paw pressure threshold in rat
Summary of the method: (§1)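 ED50 determination: six animals per dose group, each dose tested on two or three separate occasions. Pooled data (total dose groups of 12 or 18 animals) analysed by regression to give ED50. Inflamed-paw pressure test in rats; acetylcholine-induced writhing in mice. Doses for the rat paw test given po.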

Rattus norvegicus [2] = experiment: Behavioral stimulant activity in rat by sc administration; Slight to moderate CNS stimulation
Mus musculus = species: Mus musculus; experiment: Antinociceptive activity by measuring inhibition of acetylcholine writhing in mouse; summary of the method: as §1
Rattus norvegicus [3] = experiment: Behavioral stimulant activity in rat by sc administration; Marked CNS stimulation
Rattus norvegicus [4] = experiment: Behavioral stimulant activity in rat by sc administration; Moderate CNS stimulation
Rattus norvegicus [5] = experiment: Behavioral stimulant activity in rat by peroral administration; Inactive
Rattus norvegicus [6] = experiment: Behavioral stimulant activity in rat by sc administration; Marked CNS activity

Row | SMILES | ED50 (Rattus norvegicus [1]) | Dose (Rattus norvegicus [2]) | ED50 (Mus musculus) | Dose (Rattus norvegicus [3]) | Dose (Rattus norvegicus [4]) | Dose (Rattus norvegicus [5]) | Dose (Rattus norvegicus [6])
1 | CCN(CC)[C@@H]1C(c2ccccc2)=CC2CCC1C2 (some centres not stated) | > 30 mg/kg | 25 mg/kg | 2.4 mg/kg | – | – | – | –
2 | CCN[C@@H]1C(c2ccccc2)=CC2CCC1C2 (some centres not stated) | 3.1 mg/kg | 25 mg/kg | 15.6 mg/kg | 50 mg/kg | – | – | –
3 | CC(C)N[C@@H]1C(c2ccccc2)=CC2CCC1C2 (some centres not stated) | > 30 mg/kg | – | 15.4 mg/kg | – | – | – | –
4 | CN[C@@H]1C(c2ccccc2)=CC2CCC1C2 (some centres not stated) | 13.4 mg/kg | – | 4 mg/kg | – | – | – | –
5 | C=CCN[C@@H]1C(c2ccccc2)=CC2CCC1C2 (some centres not stated) | 11 mg/kg | – | 13.7 mg/kg | – | 50 mg/kg | – | –
6 | C1=C(c2ccccc2)[C@@H](NCC2CCCO2)C2CCC1C2 (some centres not stated) | > 30 mg/kg | – | > 30 mg/kg | – | – | 50 mg/kg | –
7 | N[C@@H]1C(c2ccccc2)=CC2CCC1C2 (some centres not stated) | > 10 mg/kg | – | 8.3 mg/kg | – | – | 25 mg/kg | 25 mg/kg
8 | C1=C(c2ccccc2)[C@@H](N2CCCC2)C2CCC1C2 (some centres not stated) | 15.7 mg/kg | – | 19 mg/kg | 25 mg/kg and 50 mg/kg | – | – | –
9 | CCCN[C@@H]1C(c2ccccc2)=CC2CCC1C2 (some centres not stated) | > 30 mg/kg | 25 mg/kg | – | – | – | – | –
10 | C1=C(c2ccccc2)[C@@H](NCC2CC2)C2CCC1C2 (some centres not stated) | > 30 mg/kg | – | 4.1 mg/kg | – | – | 25 mg/kg | –
11 | CN(C)CCN[C@@H]1C(c2ccccc2)=CC2CCC1C2 (some centres not stated) | 18.1 mg/kg | – | 31 mg/kg | – | – | 50 mg/kg | –
12 | CN(C)CCN(C)[C@@H]1C(c2ccccc2)=CC2CCC1C2 (some centres not stated) | > 30 mg/kg | – | – | – | – | 25 mg/kg | –
13 | CC(N)Cc1ccccc1 (configuration not stated) [AMPHETAMINE] | 2.1 mg/kg | 6.25 mg/kg | 1.6 mg/kg | 12.5 mg/kg | – | – | –
14 | COc1cccc(C2=CC3CCC(C3)[C@@H]2N(C)C)c1 (some centres not stated) | 7.8 mg/kg | – | 34.4 mg/kg | 50 mg/kg | – | – | –
15 | CC(C)N(C)[C@@H]1C(c2ccccc2)=CC2CCC1C2 (some centres not stated) | > 30 mg/kg | – | – | – | – | 25 mg/kg | –
16 | COc1ccc2c3c1O[C@H]1[C@@H](O)C=C[C@H]4[C@@H](C2)N(C)CC[C@@]341 [CODEINE] | 5.7 mg/kg | – | 10.3 mg/kg | – | – | 50 mg/kg | –
17 | CCN(C)[C@@H]1C(c2cccc(O)c2)=CC2CCC1C2 (some centres not stated) | > 30 mg/kg | – | – | – | – | 25 mg/kg | –
18 | CCN(C)[C@@H]1C(c2cccc(OC)c2)=CC2CCC1C2 (some centres not stated) | 10.4 mg/kg | – | 30.6 mg/kg | – | – | – | –
19 | CN(CC1CC1)[C@@H]1C(c2ccccc2)=CC2CCC1C2 (some centres not stated) | > 30 mg/kg | 50 mg/kg | – | – | – | – | –
20 | C1=C(c2ccccc2)[C@@H](NCCc2ccccc2)C2CCC1C2 (some centres not stated) | > 30 mg/kg | – | – | – | – | 50 mg/kg | –
21 | CCN(C)[C@@H]1C(c2ccccc2)=CC2CCC1C2 (some centres not stated) | 1.4 mg/kg | – | 11.8 mg/kg | 25 mg/kg | – | – | –
22 | COCCN[C@@H]1C(c2ccccc2)=CC2CCC1C2 (some centres not stated) | – | – | 27.7 mg/kg | – | – | – | –
23 | C=CCN(C)[C@@H]1C(c2ccccc2)=CC2CCC1C2 (some centres not stated) | > 30 mg/kg | – | – | – | – | 25 mg/kg | –
24 | COCCN(C)[C@@H]1C(c2ccccc2)=CC2CCC1C2 (some centres not stated) | > 30 mg/kg | – | – | – | – | 25 mg/kg | –
25 | CN(C)[C@@H]1C(c2ccccc2)=CC2CCC1C2 (some centres not stated) | 2.9 mg/kg | – | 3.9 mg/kg | 50 mg/kg | – | – | –
26 | CCCN(C)[C@@H]1C(c2ccccc2)=CC2CCC1C2 (some centres not stated) | > 30 mg/kg | – | – | – | – | 25 mg/kg | –
